# Experimental data: ChEMBL document CHEMBL4689842, “EUbOPEN Chemogenomics Library wave 1” (2021)
# System: HEK-293T
# Test: Multiplex assay against HEK293T;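 for Population Tubulin-Different-Phenotype (%): share of the cells with healthy nuclei that show this phenotype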
# Format: toxicity, cell-based
# Conditions: human
# In short: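 Compound was added to live cells that had been stained at seeding with Hoechst33342, BioTracker Green Microtubule Cytoskeleton Dye, MitoTracker Red and Annexin V Alexa Fluor 680, and imaging followed on a CQ1 microscope at 37°C and 5% CO2. CellPathfinder machine-learning gating divided cells into Hoechst high-intensity objects or normal cells, normal cells into healthy, pyknosed or fragmented nuclei, and pyknosed cells into mitotic or apoptotic. Tubulin, mitochondrial-mass and membrane-permeability phenotypes are per cents of healthy-nucleus cells.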
# [1] = 12 h, 1 µM, compound concentration 1 uM, replicate 1
# [2] = 12 h, 1 µM, compound concentration 1 uM, replicate 2
# [3] = 12 h, 10 µM, compound concentration 10 uM, replicate 1
# [4] = 12 h, 10 µM, compound concentration 10 uM, replicate 2
# [5] = 24 h, 1 µM, compound concentration 1 uM, replicate 1
# [6] = 24 h, 1 µM, compound concentration 1 uM, replicate 2
# [7] = 24 h, 10 µM, compound concentration 10 uM, replicate 1
# [8] = 24 h, 10 µM, compound concentration 10 uM, replicate 2
# [9] = 48 h, 1 µM, compound concentration 1 uM, replicate 1
# [10] = 48 h, 1 µM, compound concentration 1 uM, replicate 2
# [11] = 48 h, 10 µM, compound concentration 10 uM, replicate 1
# [12] = 48 h, 10 µM, compound concentration 10 uM, replicate 2
smiles,measurement,setting,value
CCCS(=O)(=O)c1nc(NC2CC2)cc(-c2ccc3c(ccn3C3CC(C)(C)NC(C)(C)C3)c2)n1,Population Apoptotic (%),[1],58%
same,Population Fragmented Nuclei (%),[1],8%
same,Population Healthy Nuclei (%),[1],37%
same,Population Hoechst High Intensity Objects (%),[1],13%
same,Population Membrane Permeable-Phenotype (%),[1],4%
same,Population Mitochondria Different-Phenotype (%),[1],86%
same,Population Mitotic Cells (%),[1],41%
same,Population Normal (%),[1],86%
same,Population Pyknosed Nuclei (%),[1],53%
same,Population Tubulin-Different-Phenotype (%),[1],80%
same,Total Cell Count,[1],351
same,Population Apoptotic (%),[2],18%
same,Population Fragmented Nuclei (%),[2],11%
same,Population Healthy Nuclei (%),[2],24%
same,Population Hoechst High Intensity Objects (%),[2],7%
same,Population Membrane Permeable-Phenotype (%),[2],12%
same,Population Mitochondria Different-Phenotype (%),[2],51%
same,Population Mitotic Cells (%),[2],81%
same,Population Normal (%),[2],92%
same,Population Pyknosed Nuclei (%),[2],64%
same,Population Tubulin-Different-Phenotype (%),[2],45%
same,Total Cell Count,[2],137
same,Population Apoptotic (%),[3],65%
same,Population Fragmented Nuclei (%),[3],63%
same,Population Healthy Nuclei (%),[3],3%
same,Population Hoechst High Intensity Objects (%),[3],9%
same,Population Membrane Permeable-Phenotype (%),[3],16%
same,Population Mitochondria Different-Phenotype (%),[3],16%
same,Population Mitotic Cells (%),[3],34%
same,Population Normal (%),[3],90%
same,Population Pyknosed Nuclei (%),[3],33%
same,Population Tubulin-Different-Phenotype (%),[3],16%
same,Total Cell Count,[3],650
same,Population Apoptotic (%),[4],74%
same,Population Fragmented Nuclei (%),[4],24%
same,Population Healthy Nuclei (%),[4],1%
same,Population Hoechst High Intensity Objects (%),[4],10%
same,Population Membrane Permeable-Phenotype (%),[4],0%
same,Population Mitochondria Different-Phenotype (%),[4],100%
same,Population Mitotic Cells (%),[4],25%
same,Population Normal (%),[4],89%
same,Population Pyknosed Nuclei (%),[4],74%
same,Population Tubulin-Different-Phenotype (%),[4],100%
same,Total Cell Count,[4],274
same,Population Apoptotic (%),[5],60%
same,Population Fragmented Nuclei (%),[5],10%
same,Population Healthy Nuclei (%),[5],37%
same,Population Hoechst High Intensity Objects (%),[5],14%
same,Population Membrane Permeable-Phenotype (%),[5],2%
same,Population Mitochondria Different-Phenotype (%),[5],79%
same,Population Mitotic Cells (%),[5],39%
same,Population Normal (%),[5],85%
same,Population Pyknosed Nuclei (%),[5],52%
same,Population Tubulin-Different-Phenotype (%),[5],80%
same,Total Cell Count,[5],345
same,Population Apoptotic (%),[6],31%
same,Population Fragmented Nuclei (%),[6],11%
same,Population Healthy Nuclei (%),[6],34%
same,Population Hoechst High Intensity Objects (%),[6],7%
same,Population Membrane Permeable-Phenotype (%),[6],11%
same,Population Mitochondria Different-Phenotype (%),[6],66%
same,Population Mitotic Cells (%),[6],68%
same,Population Normal (%),[6],92%
same,Population Pyknosed Nuclei (%),[6],53%
same,Population Tubulin-Different-Phenotype (%),[6],71%
same,Total Cell Count,[6],140
same,Population Apoptotic (%),[7],60%
same,Population Fragmented Nuclei (%),[7],63%
same,Population Healthy Nuclei (%),[7],3%
same,Population Hoechst High Intensity Objects (%),[7],11%
same,Population Membrane Permeable-Phenotype (%),[7],26%
same,Population Mitochondria Different-Phenotype (%),[7],5%
same,Population Mitotic Cells (%),[7],39%
same,Population Normal (%),[7],88%
same,Population Pyknosed Nuclei (%),[7],32%
same,Population Tubulin-Different-Phenotype (%),[7],10%
same,Total Cell Count,[7],639
same,Population Apoptotic (%),[8],88%
same,Population Fragmented Nuclei (%),[8],29%
same,Population Healthy Nuclei (%),[8],4%
same,Population Hoechst High Intensity Objects (%),[8],10%
same,Population Membrane Permeable-Phenotype (%),[8],11%
same,Population Mitochondria Different-Phenotype (%),[8],33%
same,Population Mitotic Cells (%),[8],12%
same,Population Normal (%),[8],89%
same,Population Pyknosed Nuclei (%),[8],66%
same,Population Tubulin-Different-Phenotype (%),[8],88%
same,Total Cell Count,[8],249
same,Population Apoptotic (%),[9],54%
same,Population Fragmented Nuclei (%),[9],15%
same,Population Healthy Nuclei (%),[9],47%
same,Population Hoechst High Intensity Objects (%),[9],17%
same,Population Membrane Permeable-Phenotype (%),[9],7%
same,Population Mitochondria Different-Phenotype (%),[9],58%
same,Population Mitotic Cells (%),[9],45%
same,Population Normal (%),[9],82%
same,Population Pyknosed Nuclei (%),[9],37%
same,Population Tubulin-Different-Phenotype (%),[9],79%
same,Total Cell Count,[9],417
same,Population Apoptotic (%),[10],28%
same,Population Fragmented Nuclei (%),[10],9%
same,Population Healthy Nuclei (%),[10],61%
same,Population Hoechst High Intensity Objects (%),[10],5%
same,Population Membrane Permeable-Phenotype (%),[10],12%
same,Population Mitochondria Different-Phenotype (%),[10],32%
same,Population Mitotic Cells (%),[10],71%
same,Population Normal (%),[10],94%
same,Population Pyknosed Nuclei (%),[10],29%
same,Population Tubulin-Different-Phenotype (%),[10],64%
same,Total Cell Count,[10],226
same,Population Apoptotic (%),[11],69%
same,Population Fragmented Nuclei (%),[11],67%
same,Population Healthy Nuclei (%),[11],3%
same,Population Hoechst High Intensity Objects (%),[11],11%
same,Population Membrane Permeable-Phenotype (%),[11],31%
same,Population Mitochondria Different-Phenotype (%),[11],0%
same,Population Mitotic Cells (%),[11],30%
same,Population Normal (%),[11],88%
same,Population Pyknosed Nuclei (%),[11],29%
same,Population Tubulin-Different-Phenotype (%),[11],0%
same,Total Cell Count,[11],663
same,Population Apoptotic (%),[12],87%
same,Population Fragmented Nuclei (%),[12],36%
same,Population Healthy Nuclei (%),[12],19%
same,Population Hoechst High Intensity Objects (%),[12],9%
same,Population Membrane Permeable-Phenotype (%),[12],6%
same,Population Mitochondria Different-Phenotype (%),[12],65%
same,Population Mitotic Cells (%),[12],12%
same,Population Normal (%),[12],90%
same,Population Pyknosed Nuclei (%),[12],44%
same,Population Tubulin-Different-Phenotype (%),[12],93%
same,Total Cell Count,[12],253
CCOC(=O)c1c(C)[nH]c2ccc3c(c12)CN1CCc2cc(OC)ccc2C1O3 (stereo unspecified),Population Apoptotic (%),[1],61%
same,Population Fragmented Nuclei (%),[1],14%
same,Population Healthy Nuclei (%),[1],30%
same,Population Hoechst High Intensity Objects (%),[1],14%
same,Population Membrane Permeable-Phenotype (%),[1],1%
same,Population Mitochondria Different-Phenotype (%),[1],100%
same,Population Mitotic Cells (%),[1],38%
same,Population Normal (%),[1],85%
same,Population Pyknosed Nuclei (%),[1],54%
same,Total Cell Count,[1],228
same,Population Apoptotic (%),[2],36%
same,Population Fragmented Nuclei (%),[2],4%
same,Population Healthy Nuclei (%),[2],28%
same,Population Hoechst High Intensity Objects (%),[2],5%
same,Population Membrane Permeable-Phenotype (%),[2],5%
same,Population Mitochondria Different-Phenotype (%),[2],88%
same,Population Mitotic Cells (%),[2],63%
same,Population Normal (%),[2],94%
same,Population Pyknosed Nuclei (%),[2],67%
same,Population Tubulin-Different-Phenotype (%),[2],86%
same,Total Cell Count,[2],132
same,Population Apoptotic (%),[3],90%
same,Population Fragmented Nuclei (%),[3],12%
same,Population Hoechst High Intensity Objects (%),[3],20%
same,Population Membrane Permeable-Phenotype (%),[3],0%
same,Population Mitochondria Different-Phenotype (%),[3],100%
same,Population Mitotic Cells (%),[3],9%
same,Population Normal (%),[3],79%
same,Population Pyknosed Nuclei (%),[3],76%
same,Population Tubulin-Different-Phenotype (%),[3],95%
same,Total Cell Count,[3],266
same,Population Apoptotic (%),[4],88%
same,Population Fragmented Nuclei (%),[4],5%
same,Population Healthy Nuclei (%),[4],10%
same,Population Hoechst High Intensity Objects (%),[4],12%
same,Population Membrane Permeable-Phenotype (%),[4],7%
same,Population Mitochondria Different-Phenotype (%),[4],92%
same,Population Mitotic Cells (%),[4],11%
same,Population Normal (%),[4],87%
same,Population Pyknosed Nuclei (%),[4],83%
same,Population Tubulin-Different-Phenotype (%),[4],92%
same,Total Cell Count,[4],156
same,Population Apoptotic (%),[5],57%
same,Population Fragmented Nuclei (%),[5],17%
same,Population Healthy Nuclei (%),[5],47%
same,Population Hoechst High Intensity Objects (%),[5],7%
same,Population Membrane Permeable-Phenotype (%),[5],0%
same,Population Mitochondria Different-Phenotype (%),[5],94%
same,Population Mitotic Cells (%),[5],42%
same,Population Normal (%),[5],92%
same,Population Pyknosed Nuclei (%),[5],35%
same,Population Tubulin-Different-Phenotype (%),[5],80%
same,Total Cell Count,[5],254
same,Population Apoptotic (%),[6],48%
same,Population Fragmented Nuclei (%),[6],3%
same,Population Healthy Nuclei (%),[6],45%
same,Population Hoechst High Intensity Objects (%),[6],3%
same,Population Membrane Permeable-Phenotype (%),[6],5%
same,Population Mitochondria Different-Phenotype (%),[6],91%
same,Population Mitotic Cells (%),[6],51%
same,Population Normal (%),[6],96%
same,Population Pyknosed Nuclei (%),[6],51%
same,Population Tubulin-Different-Phenotype (%),[6],86%
same,Total Cell Count,[6],154
same,Population Apoptotic (%),[7],91%
same,Population Fragmented Nuclei (%),[7],15%
same,Population Healthy Nuclei (%),[7],8%
same,Population Hoechst High Intensity Objects (%),[7],22%
same,Population Membrane Permeable-Phenotype (%),[7],0%
same,Population Mitochondria Different-Phenotype (%),[7],94%
same,Population Mitotic Cells (%),[7],8%
same,Population Normal (%),[7],77%
same,Population Pyknosed Nuclei (%),[7],75%
same,Population Tubulin-Different-Phenotype (%),[7],94%
same,Total Cell Count,[7],275
same,Population Apoptotic (%),[8],92%
same,Population Fragmented Nuclei (%),[8],6%
same,Population Healthy Nuclei (%),[8],9%
same,Population Hoechst High Intensity Objects (%),[8],16%
same,Population Mitochondria Different-Phenotype (%),[8],92%
same,Population Mitotic Cells (%),[8],7%
same,Population Normal (%),[8],83%
same,Population Pyknosed Nuclei (%),[8],84%
same,Population Tubulin-Different-Phenotype (%),[8],92%
same,Total Cell Count,[8],158
same,Population Apoptotic (%),[9],52%
same,Population Fragmented Nuclei (%),[9],11%
same,Population Healthy Nuclei (%),[9],70%
same,Population Hoechst High Intensity Objects (%),[9],7%
same,Population Membrane Permeable-Phenotype (%),[9],1%
same,Population Mitochondria Different-Phenotype (%),[9],71%
same,Population Mitotic Cells (%),[9],47%
same,Population Normal (%),[9],92%
same,Population Pyknosed Nuclei (%),[9],17%
same,Population Tubulin-Different-Phenotype (%),[9],50%
same,Total Cell Count,[9],354
same,Population Apoptotic (%),[10],36%
same,Population Fragmented Nuclei (%),[10],6%
same,Population Healthy Nuclei (%),[10],72%
same,Population Hoechst High Intensity Objects (%),[10],4%
same,Population Membrane Permeable-Phenotype (%),[10],2%
same,Population Mitochondria Different-Phenotype (%),[10],52%
same,Population Mitotic Cells (%),[10],63%
same,Population Normal (%),[10],95%
same,Population Pyknosed Nuclei (%),[10],21%
same,Population Tubulin-Different-Phenotype (%),[10],66%
same,Total Cell Count,[10],226
same,Population Apoptotic (%),[11],80%
same,Population Fragmented Nuclei (%),[11],19%
same,Population Healthy Nuclei (%),[11],22%
same,Population Hoechst High Intensity Objects (%),[11],29%
same,Population Membrane Permeable-Phenotype (%),[11],0%
same,Population Mitochondria Different-Phenotype (%),[11],100%
same,Population Mitotic Cells (%),[11],19%
same,Population Normal (%),[11],70%
same,Population Pyknosed Nuclei (%),[11],58%
same,Population Tubulin-Different-Phenotype (%),[11],93%
same,Total Cell Count,[11],290
same,Population Apoptotic (%),[12],93%
same,Population Fragmented Nuclei (%),[12],3%
same,Population Healthy Nuclei (%),[12],15%
same,Population Hoechst High Intensity Objects (%),[12],14%
same,Population Membrane Permeable-Phenotype (%),[12],5%
same,Population Mitochondria Different-Phenotype (%),[12],95%
same,Population Mitotic Cells (%),[12],6%
same,Population Normal (%),[12],85%
same,Population Pyknosed Nuclei (%),[12],80%
same,Population Tubulin-Different-Phenotype (%),[12],100%
same,Total Cell Count,[12],148
